{"source": "paper PMC33344", "about": "(BMC Chemical Biology, 2001)", "key": {"[1]": {"target": "bullfrog sympathetic ganglia SPR (bfSPR) (Aquarana catesbeiana, UniProt Q98982)", "sequence (Q98982 whole entry)": "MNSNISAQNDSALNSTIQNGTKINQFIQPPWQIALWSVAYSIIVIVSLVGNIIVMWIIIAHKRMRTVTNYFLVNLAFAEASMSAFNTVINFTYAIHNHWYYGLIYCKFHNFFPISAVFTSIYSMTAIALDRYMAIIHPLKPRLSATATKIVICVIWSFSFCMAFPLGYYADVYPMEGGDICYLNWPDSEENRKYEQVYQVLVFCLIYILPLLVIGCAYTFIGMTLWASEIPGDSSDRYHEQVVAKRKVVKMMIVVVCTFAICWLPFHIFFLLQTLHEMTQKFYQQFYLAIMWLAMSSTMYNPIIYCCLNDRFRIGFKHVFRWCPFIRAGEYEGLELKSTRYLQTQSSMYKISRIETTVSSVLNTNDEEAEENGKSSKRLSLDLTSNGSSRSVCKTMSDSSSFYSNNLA", "test": "Whole cell recording of M-type K+ current", "format": "cell-based", "settings": "for inhibition of IM: single bullfrog sympathetic neurons"}, "[2]": {"test": "Fluorophore spectral analysis", "format": "physicochemical", "settings": "10 nM in PBS, pH 7.4", "outline": "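Fluorophore-labelled substance P conjugates were analysed in a spectrofluorometer at 10 nM in PBS, pH 7.4, as solvent. Excitation and emission spectra were recorded for each conjugate, and peak wavelengths were read from the curves.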"}}, "data": [{"molecule": "Alexa 488-SP: Substance P with Alexa 488 covalently linked at Lys3; Molecular Probes product S-13426", "values": [{"measurement": "inhibition of IM", "setting": "[1]; 100 nM, 0.1 µM", "result": "did not inhibit IM"}, {"measurement": "inhibition of IM", "setting": "[1]; 1 μM", "result": "did not inhibit IM"}, {"measurement": "peak excitation", "setting": "[2]", "result": 490, "unit": "nm"}, {"measurement": "peak of the emission curve", "setting": "[2]", "result": 515, "unit": "nm"}]}, {"molecule": "CSCC[C@H](NC(=O)[C@H](CC(C)C)NC(=O)CNC(=O)[C@H](Cc1ccccc1)NC(=O)[C@H](Cc1ccccc1)NC(=O)[C@H](CCC(N)=O)NC(=O)[C@H](CCC(N)=O)NC(=O)[C@@H]1CCCN1C(=O)[C@H](CCCCN)NC(=O)[C@@H]1CCCN1C(=O)[C@@H](N)CCCN=C(N)N)C(N)=O", "note": "[SP, reference compound]", "values": [{"measurement": "inhibition at 0.1 µM", "setting": "[1]; read-out: inhibition of IM", "result": "~70", "unit": "%"}]}, {"molecule": "fluorescein-SP: Substance P with fluorescein covalently linked at Lys3; Molecular Probes product S-13424", "values": [{"measurement": "peak excitation", "setting": "[2]", "result": 495, "unit": "nm"}, {"measurement": "peak of the emission curve", "setting": "[2]", "result": 520, "unit": "nm"}]}]}
